Bridge positions count the residues as written; N and C are the ends. Square brackets hold non-standard residues; d marks the D form. Peptide text beside a SMILES is read from it. R8 = C=CCCCCCC[C@@](C)(N)C(=O)O; S5 = C=CCCC[C@](C)(N)C(=O)O

Data set [1] is described as follows: Cytotoxicity against human TZM-bl cells after 3 days by XTT assay. It counts as cell-based.
The nature of data set [2]: Cytotoxicity against human MT2 cells after 4 days by XTT assay. It counts as cell-based. A general note: Tetrazolium dyes change colour on reduction, which living cells bring about.
Data set [3] deals with Human immunodeficiency virus 1. The data set can be described thus: Antiviral activity against HIV-1 3B infected in human MT-2 cells assessed as reduction in p24 antigen level incubated for overnight measured on fourth day post infection by multi-cycle infection assay based sandwich ELISA. It counts as functional, organism-based. The following applies: Human immunodeficiency virus 1, 3B, MT2. Put shortly: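 Multi-cycle infection in MT-2 cells; read-out is reduction of p24 levels. IC50 derived from dose-response.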
A general note: An ELISA detects its analyte on a solid surface through an enzyme-linked reagent.

Data set [4] deals with Human immunodeficiency virus 1. Description: Antiviral activity against HIV-1 NL4-3-HXB2 pseudovirus co-transfected with luciferase gene infected in human TZM-bl cells assessed as reduction of luciferase production after 3 days by single-cycle neutralization assay. It counts as functional, organism-based. The following applies: Human immunodeficiency virus 1, NL4-3-HXB2, TZM-bl, 72 h. The method, boiled down: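 Single-cycle neutralization in TZM-bl cells; read-out is reduction of luciferase production. IC50 derived from dose-response.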

The compound `CC[C@H](C)[C@H](NC(C)=O)C(=O)N[C@@H](CO)C(=O)N[C@@H](Cc1ccccc1)C(=O)N[C@@H]1CSCc2ccc(cc2)-c2ccc(cc2)CSC[C@@H](C(=O)N[C@@H](CCC(=O)O)C(=O)N[C@@H](CO)C(=O)NCC(=O)N[C@@H](CO)C(N)=O)NC(=O)[C@H](Cc2ccc(O)cc2)NC(=O)[C@H](Cc2ccc(O)cc2)NC(=O)[C@H](CC(N)=O)NC(=O)[C@H](CC(C)C)NC(=O)[C@H](CC(C)C)NC(=O)[C@H](CCC(=O)O)NC1=O` registered a CC50 at 72 h in data set [1] greater than 102 µM. For the same compound, the CC50 at 96 h in data set [2] is greater than 102 µM. For the same compound, the IC50 in data set [3] stood at 8.8 µM; in data set [4], 1.8 µM.

As for `CC[C@H](C)[C@H](NC(C)=O)C(=O)N[C@@H](CO)C(=O)N[C@@H](Cc1ccccc1)C(=O)N[C@@H]1CSCc2ccc(cc2)-c2ccc(cc2)CSC[C@@H](C(=O)N[C@@H](CCC(=O)O)C(=O)N[C@@H](CO)C(=O)NCC(=O)N[C@@H](CO)C(N)=O)NC(=O)[C@H](Cc2ccc(O)cc2)NC(=O)[C@H](Cc2ccc(O)cc2)NC(=O)[C@H](CC(N)=O)NC(=O)[C@H](CC(C)C)NC(=O)[C@H](CC(C)C)NC(=O)[C@H](CCC(N)=O)NC1=O`, in data set [1], the CC50 at 72 h is greater than 102 µM. It took 51 µM to reach half-maximal cytotoxicity in data set [2] (CC50 at 96 h). Also, the IC50 in data set [3] was 5.7 µM; in data set [4], 1.6 µM.

For `CC[C@H](C)[C@H](NC(C)=O)C(=O)N[C@@H](CO)C(=O)N[C@@H](Cc1ccccc1)C(=O)N[C@@H]1CSCc2ccc(cc2)-c2ccc(cc2)CSC[C@@H](C(=O)N[C@@H](CCC(=O)O)C(=O)N[C@@H](CO)C(=O)NCC(=O)N[C@@H](CO)C(N)=O)NC(=O)[C@H](Cc2ccc(O)cc2)NC(=O)[C@H](Cc2ccc(O)cc2)NC(=O)[C@H](CC(=O)O)NC(=O)[C@H](CC(C)C)NC(=O)[C@H](CC(C)C)NC(=O)[C@H](CCC(N)=O)NC1=O`, the CC50 at 72 h in data set [1] was greater than 103 µM. Also, the CC50 at 96 h in data set [2] is greater than 103 µM. The results for the IC50 in data set [3] and in data set [4] were 5.5 µM and 3.1 µM, respectively.

For `CC[C@H](C)[C@H](N)C(=O)N[C@@H](CO)C(=O)N[C@@H](Cc1ccccc1)C(=O)N[C@]1(C)CCCCCC/C=C\CCC[C@@](C)(C(=O)N[C@@H](CCC(=O)O)C(=O)N[C@@H](CO)C(=O)NCC(=O)N[C@@H](CO)C(=O)O)NC(=O)[C@H](Cc2ccc(O)cc2)NC(=O)[C@H](Cc2ccc(O)cc2)NC(=O)[C@H](CC(=O)O)NC(=O)[C@H](CC(C)C)NC(=O)[C@H](CC(C)C)NC(=O)[C@H](CCC(=O)O)NC1=O` (H-ISF[R8]ELLDYY[S5]ESGS-OH; staple (Z) 4-11), the 50% cytotoxic concentration (CC50) at 72 h in data set [1] was greater than 189 µM. This compound displayed a CC50 at 96 h in data set [2] greater than 189 µM. For the same compound, the IC50 in data set [3] was 1.5 µM; in data set [4], 2 µM.

A word on the CC50: it is the concentration that lowers cell viability or growth by half. A higher CC50 goes with lower toxicity to the cells. As usually defined, the IC50 is the point on the concentration scale where inhibition reaches its midpoint.

(Values after ChEMBL document CHEMBL3232893, “Design of antiviral stapled peptides containing a biphenyl cross-linker” (Bioorg Med Chem Lett, 2014).)
